Source: ChEMBL document CHEMBL4184148 (Bioorg Med Chem Lett, 2017)

Experiments:
[1] = biological target: Mitogen-activated protein kinase kinase kinase 13 (Homo sapiens) (UniProt O43283); assay: Binding affinity to wild-type human full length LZK (M1 to W966 residues) expressed in HEK293 cells at 1 uM by Kinomescan method relative to control; type: cell-based
How it was run: (§1)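 Run as one kinome-wide competition binding panel with each compound at a single fixed concentration. Results were plotted as a kinome-wide selectivity map.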

[2] = biological target: Casein kinase II subunit alpha (Homo sapiens) (UniProt P68400); assay: Binding affinity to wild-type human full length CSNK2A1 (M1 to Q391 residues) expressed in HEK293 cells at 1 uM by Kinomescan method relative to control; type: cell-based; how it was run: as §1
Sequence of Casein kinase II subunit alpha (Homo sapiens) (P68400 whole entry, looked up, the tested form may be a part): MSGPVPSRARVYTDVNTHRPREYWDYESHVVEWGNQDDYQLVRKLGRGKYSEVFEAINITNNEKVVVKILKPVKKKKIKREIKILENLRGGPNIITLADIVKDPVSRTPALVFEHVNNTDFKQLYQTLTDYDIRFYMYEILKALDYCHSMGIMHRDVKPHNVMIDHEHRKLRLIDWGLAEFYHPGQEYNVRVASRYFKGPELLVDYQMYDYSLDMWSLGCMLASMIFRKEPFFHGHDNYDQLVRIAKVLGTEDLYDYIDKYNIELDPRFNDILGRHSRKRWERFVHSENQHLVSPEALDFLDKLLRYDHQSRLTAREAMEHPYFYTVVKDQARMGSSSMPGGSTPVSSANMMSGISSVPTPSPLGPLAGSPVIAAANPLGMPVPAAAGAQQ

[3] = biological target: Calcium/calmodulin-dependent protein kinase type II subunit delta (Homo sapiens) (UniProt Q13557); assay: Binding affinity to wild-type human partial length CAMK2D (M1 to E329 residues) expressed in Escherichia coli BL21 at 1 uM by Kinomescan method relative to control
[4] = biological target: Tyrosine-protein kinase JAK1 (Homo sapiens) (UniProt P23458); assay: Binding affinity to wild-type human partial length JAK1 JH2 pseudokinase domain (R537 to D855 residues) expressed in HEK293 cells at 1 uM by Kinomescan method relative to control; type: cell-based
Sequence of Tyrosine-protein kinase JAK1 (Homo sapiens) (P23458 whole entry, the tested form may be a part): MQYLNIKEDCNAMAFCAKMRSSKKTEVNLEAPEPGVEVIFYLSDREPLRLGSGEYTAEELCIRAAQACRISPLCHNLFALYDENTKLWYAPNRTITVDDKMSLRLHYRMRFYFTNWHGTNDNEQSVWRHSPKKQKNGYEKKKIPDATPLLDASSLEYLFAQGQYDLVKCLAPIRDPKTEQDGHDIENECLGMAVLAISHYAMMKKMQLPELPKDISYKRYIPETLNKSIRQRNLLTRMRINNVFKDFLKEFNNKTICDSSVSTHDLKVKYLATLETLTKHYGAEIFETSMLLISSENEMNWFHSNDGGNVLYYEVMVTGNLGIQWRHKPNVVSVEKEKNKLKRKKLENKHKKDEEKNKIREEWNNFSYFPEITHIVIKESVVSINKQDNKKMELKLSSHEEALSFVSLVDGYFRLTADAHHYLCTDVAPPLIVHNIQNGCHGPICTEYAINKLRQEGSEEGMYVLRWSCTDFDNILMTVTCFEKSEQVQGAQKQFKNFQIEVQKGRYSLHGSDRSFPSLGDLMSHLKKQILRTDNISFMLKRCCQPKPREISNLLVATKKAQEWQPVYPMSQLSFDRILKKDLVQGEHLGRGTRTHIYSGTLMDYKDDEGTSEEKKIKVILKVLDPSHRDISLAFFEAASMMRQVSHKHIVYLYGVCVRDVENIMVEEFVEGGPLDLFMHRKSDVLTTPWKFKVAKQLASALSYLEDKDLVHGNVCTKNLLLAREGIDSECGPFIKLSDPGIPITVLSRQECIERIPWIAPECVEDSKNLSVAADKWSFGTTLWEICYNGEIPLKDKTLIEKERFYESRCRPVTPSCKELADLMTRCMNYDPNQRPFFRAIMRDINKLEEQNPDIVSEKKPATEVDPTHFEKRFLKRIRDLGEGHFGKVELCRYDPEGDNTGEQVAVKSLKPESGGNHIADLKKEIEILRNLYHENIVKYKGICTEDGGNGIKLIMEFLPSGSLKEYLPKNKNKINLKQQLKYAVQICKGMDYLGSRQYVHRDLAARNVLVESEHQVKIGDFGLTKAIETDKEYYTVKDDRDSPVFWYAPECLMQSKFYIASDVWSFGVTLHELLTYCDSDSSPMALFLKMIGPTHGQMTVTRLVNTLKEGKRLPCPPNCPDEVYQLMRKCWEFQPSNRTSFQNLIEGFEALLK

[5] = biological target: Myosin light chain kinase, smooth muscle (Homo sapiens) (UniProt Q15746); assay: Binding affinity to wild-type human full length MYLK (M854 to E1845 residues) expressed in HEK293 cells at 1 uM by Kinomescan method relative to control; type: cell-based; how it was run: as §1
[6] = biological target: Bone morphogenetic protein receptor type-2 (Homo sapiens) (UniProt Q13873); assay: Binding affinity to wild-type human partial length BMPR2 (R179 to Q526 residues) expressed in HEK293 cells at 1 uM by Kinomescan method relative to control; type: cell-based
[7] = biological target: Fibroblast growth factor receptor 2 (Homo sapiens) (UniProt P21802); assay: Binding affinity to wild-type human partial length FGFR2 (D457 to E769 residues) expressed in Escherichia coli BL21 at 1 uM by Kinomescan method relative to control
[8] = biological target: Serine/threonine-protein kinase MARK2 (Homo sapiens) (UniProt Q7KZI7); assay: Binding affinity to wild-type human partial length MARK2 (M1 to R450 residues) expressed in Escherichia coli BL21 at 1 uM by Kinomescan method relative to control
[9] = biological target: Serine/threonine-protein kinase Nek1 (Homo sapiens) (UniProt Q96PY6); assay: Binding affinity to wild-type human partial length NEK1 (M1 to K278 residues) expressed in Escherichia coli BL21 at 1 uM by Kinomescan method relative to control
Sequence of Serine/threonine-protein kinase Nek1 (Homo sapiens) (Q96PY6 whole entry, the tested form may be a part): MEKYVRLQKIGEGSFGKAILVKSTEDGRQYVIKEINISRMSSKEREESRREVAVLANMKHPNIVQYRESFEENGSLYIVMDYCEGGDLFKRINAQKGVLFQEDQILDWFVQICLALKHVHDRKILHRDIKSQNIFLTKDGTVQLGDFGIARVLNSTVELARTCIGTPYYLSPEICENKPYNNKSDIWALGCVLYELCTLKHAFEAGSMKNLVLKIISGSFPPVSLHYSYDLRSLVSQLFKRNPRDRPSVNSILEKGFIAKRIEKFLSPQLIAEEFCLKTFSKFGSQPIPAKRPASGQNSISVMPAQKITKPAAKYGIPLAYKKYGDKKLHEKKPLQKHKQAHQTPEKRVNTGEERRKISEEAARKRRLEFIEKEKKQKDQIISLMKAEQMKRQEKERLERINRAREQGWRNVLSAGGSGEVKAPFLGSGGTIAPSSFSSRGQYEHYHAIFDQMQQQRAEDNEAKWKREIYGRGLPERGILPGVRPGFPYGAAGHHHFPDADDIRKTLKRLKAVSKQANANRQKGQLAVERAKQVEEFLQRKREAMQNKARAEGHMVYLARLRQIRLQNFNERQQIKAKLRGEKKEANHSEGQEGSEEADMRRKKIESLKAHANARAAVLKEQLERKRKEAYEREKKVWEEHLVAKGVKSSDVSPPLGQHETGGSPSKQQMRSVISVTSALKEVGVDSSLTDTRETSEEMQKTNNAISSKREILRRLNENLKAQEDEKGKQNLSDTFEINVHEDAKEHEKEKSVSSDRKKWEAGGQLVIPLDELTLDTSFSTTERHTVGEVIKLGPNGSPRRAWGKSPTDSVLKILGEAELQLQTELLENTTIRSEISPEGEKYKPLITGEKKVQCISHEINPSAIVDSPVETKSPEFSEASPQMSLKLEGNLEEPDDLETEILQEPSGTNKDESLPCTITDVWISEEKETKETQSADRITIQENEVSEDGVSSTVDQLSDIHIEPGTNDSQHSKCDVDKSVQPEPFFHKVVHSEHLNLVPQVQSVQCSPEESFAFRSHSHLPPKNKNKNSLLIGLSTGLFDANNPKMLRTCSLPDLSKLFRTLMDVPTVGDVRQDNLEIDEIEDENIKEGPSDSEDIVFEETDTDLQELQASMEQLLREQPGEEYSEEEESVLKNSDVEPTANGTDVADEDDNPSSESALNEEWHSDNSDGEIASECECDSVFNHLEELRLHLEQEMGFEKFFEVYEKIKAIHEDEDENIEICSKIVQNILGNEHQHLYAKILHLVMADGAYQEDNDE

[10] = biological target: Serine/threonine-protein kinase PLK1 (Homo sapiens) (UniProt P53350); assay: Binding affinity to wild-type human partial length PLK1 (A33 to F325 residues) expressed in HEK293 cells at 1 uM by Kinomescan method relative to control; type: cell-based
[11] = biological target: Tyrosine-protein kinase Fyn (Homo sapiens) (UniProt P06241); assay: Binding affinity to wild-type human partial length FYN (T243 to L534 residues) expressed in Escherichia coli BL21 at 1 uM by Kinomescan method relative to control
[12] = biological target: AP2-associated protein kinase 1 (Homo sapiens) (UniProt Q2M2I8); assay: Binding affinity to human wild-type AAK1 (G25 to L333 residues) expressed in Escherichia coli BL21 at 1 uM by Kinomescan method relative to control
[13] = biological target: Dual specificity mitogen-activated protein kinase kinase 2 (Homo sapiens) (UniProt P36507); assay: Binding affinity to wild-type human full length MEK2 (M1 to V400 residues) expressed in HEK293 cells at 1 uM by Kinomescan method relative to control; type: cell-based; how it was run: as §1
[14] = biological target: LIM domain kinase 1 (Homo sapiens) (UniProt P53667); assay: Binding affinity to wild-type human full length LIMK1 (M1 to D647 residues) expressed in Escherichia coli BL21 at 1 uM by Kinomescan method relative to control; how it was run: as §1
[15] = tested on: Tyrosine-protein kinase ABL1 (Homo sapiens), P00519 [F317L]; assay: Binding affinity to human non-phosphorylated ABL1 F317L mutant (S229 to K512 residues) expressed in HEK293 cells at 1 uM by Kinomescan method relative to control; type: cell-based
Sequence of Tyrosine-protein kinase ABL1 (Homo sapiens), P00519 [F317L] (P00519 whole entry F317L, the tested form may be a part): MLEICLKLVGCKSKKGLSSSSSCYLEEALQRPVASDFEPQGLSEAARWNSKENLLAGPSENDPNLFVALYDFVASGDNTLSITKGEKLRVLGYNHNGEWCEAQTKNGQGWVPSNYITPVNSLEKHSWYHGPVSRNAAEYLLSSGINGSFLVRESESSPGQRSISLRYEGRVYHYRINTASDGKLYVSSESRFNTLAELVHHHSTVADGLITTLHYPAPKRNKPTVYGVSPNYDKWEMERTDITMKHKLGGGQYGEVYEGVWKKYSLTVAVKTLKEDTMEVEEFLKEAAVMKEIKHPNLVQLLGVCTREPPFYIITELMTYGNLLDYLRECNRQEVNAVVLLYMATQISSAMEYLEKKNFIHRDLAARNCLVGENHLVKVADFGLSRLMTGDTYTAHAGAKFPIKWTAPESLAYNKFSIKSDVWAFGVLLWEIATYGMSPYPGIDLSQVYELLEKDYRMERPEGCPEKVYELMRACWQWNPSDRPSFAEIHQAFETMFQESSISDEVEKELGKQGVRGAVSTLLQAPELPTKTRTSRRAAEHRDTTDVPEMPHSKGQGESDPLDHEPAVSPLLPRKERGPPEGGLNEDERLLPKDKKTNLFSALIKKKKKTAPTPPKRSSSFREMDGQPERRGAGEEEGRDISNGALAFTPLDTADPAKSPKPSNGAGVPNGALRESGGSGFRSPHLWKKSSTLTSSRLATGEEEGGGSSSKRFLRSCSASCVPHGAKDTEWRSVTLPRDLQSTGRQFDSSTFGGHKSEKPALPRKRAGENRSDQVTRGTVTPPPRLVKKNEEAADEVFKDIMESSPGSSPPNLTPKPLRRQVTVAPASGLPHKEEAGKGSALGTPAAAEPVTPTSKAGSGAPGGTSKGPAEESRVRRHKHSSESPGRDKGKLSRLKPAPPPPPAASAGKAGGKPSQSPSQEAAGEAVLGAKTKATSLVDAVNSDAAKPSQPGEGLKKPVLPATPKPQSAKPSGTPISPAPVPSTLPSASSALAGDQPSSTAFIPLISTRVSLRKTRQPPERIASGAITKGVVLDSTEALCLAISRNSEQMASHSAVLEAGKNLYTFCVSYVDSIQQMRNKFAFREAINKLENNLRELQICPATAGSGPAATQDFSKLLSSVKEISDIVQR

[16] = biological target: Mitogen-activated protein kinase kinase kinase 3 (Homo sapiens) (UniProt Q99759); assay: Binding affinity to wild-type human partial length MAP3K3 (E320 to Y626 residues) expressed in HEK293 cells at 1 uM by Kinomescan method relative to control; type: cell-based
[17] = biological target: SNF-related serine/threonine-protein kinase (Homo sapiens) (UniProt Q9NRH2); assay: Binding affinity to wild-type human partial length SNRK (M1 to E339 residues) expressed in HEK293 cells at 1 uM by Kinomescan method relative to control; type: cell-based
[18] = biological target: Serine/threonine-protein kinase Sgk2 (Homo sapiens) (UniProt Q9HBY8); assay: Binding affinity to wild-type human partial length SGK2 (L54 to C427 residues) expressed in HEK293 cells at 1 uM by Kinomescan method relative to control; type: cell-based
[19] = tested on: eIF-2-alpha kinase GCN2 (Homo sapiens), Q9P2K8 [S808G]; assay: Binding affinity to wild-type human partial length GCN2 kinase domain 2 (R585 to T1018 residues) S808G mutant expressed in Escherichia coli BL21 at 1 uM by Kinomescan method relative to control
[20] = tested on: Phosphatidylinositol 4,5-bisphosphate 3-kinase catalytic subunit alpha isoform (Homo sapiens), P42336 [M1043I]; assay: Binding affinity to human partial length PIK3CA M1043I mutant (R108 to N1068 residues) expressed in HEK293 cells at 1 uM by Kinomescan method relative to control; type: cell-based
Sequence of Phosphatidylinositol 4,5-bisphosphate 3-kinase catalytic subunit alpha isoform (Homo sapiens), P42336 [M1043I] (P42336 whole entry M1043I, the tested form may be a part, canonical isoform): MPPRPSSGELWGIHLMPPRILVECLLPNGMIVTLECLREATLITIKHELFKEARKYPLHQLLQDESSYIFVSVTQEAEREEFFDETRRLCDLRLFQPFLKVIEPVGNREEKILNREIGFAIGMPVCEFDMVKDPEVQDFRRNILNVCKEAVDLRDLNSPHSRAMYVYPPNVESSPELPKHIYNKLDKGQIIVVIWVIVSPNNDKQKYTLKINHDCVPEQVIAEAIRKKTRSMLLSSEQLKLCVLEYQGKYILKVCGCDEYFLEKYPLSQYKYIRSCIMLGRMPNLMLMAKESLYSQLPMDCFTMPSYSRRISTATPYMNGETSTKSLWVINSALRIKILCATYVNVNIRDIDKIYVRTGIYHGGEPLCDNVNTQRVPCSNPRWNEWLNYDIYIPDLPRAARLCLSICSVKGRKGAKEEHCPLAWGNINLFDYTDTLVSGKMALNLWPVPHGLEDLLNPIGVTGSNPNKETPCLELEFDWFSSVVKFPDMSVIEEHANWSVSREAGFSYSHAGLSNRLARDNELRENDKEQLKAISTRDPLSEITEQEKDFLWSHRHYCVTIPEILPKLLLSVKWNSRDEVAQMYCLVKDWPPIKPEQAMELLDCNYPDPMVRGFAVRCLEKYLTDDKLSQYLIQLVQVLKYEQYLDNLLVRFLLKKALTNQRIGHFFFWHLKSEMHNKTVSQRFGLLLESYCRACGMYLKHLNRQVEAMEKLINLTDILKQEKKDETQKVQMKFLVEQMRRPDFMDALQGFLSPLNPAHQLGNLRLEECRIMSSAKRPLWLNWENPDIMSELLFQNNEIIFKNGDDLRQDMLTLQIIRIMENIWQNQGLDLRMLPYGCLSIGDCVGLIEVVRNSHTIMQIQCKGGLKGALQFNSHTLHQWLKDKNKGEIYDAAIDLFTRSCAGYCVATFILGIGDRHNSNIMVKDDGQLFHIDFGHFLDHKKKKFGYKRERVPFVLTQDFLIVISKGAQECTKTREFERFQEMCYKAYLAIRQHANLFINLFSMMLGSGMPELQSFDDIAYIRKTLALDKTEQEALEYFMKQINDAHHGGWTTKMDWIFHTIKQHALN

[21] = biological target: Protein kinase C eta type (Homo sapiens) (UniProt P24723); assay: Binding affinity to wild-type human partial length PRKCH (S324 to P683 residues) expressed in Escherichia coli BL21 at 1 uM by Kinomescan method relative to control
[22] = biological target: Ephrin type-B receptor 1 (Homo sapiens) (UniProt P54762); assay: Binding affinity to wild-type human partial length EPHB1 (P589 to T911 residues) expressed in Escherichia coli BL21 at 1 uM by Kinomescan method relative to control
[23] = biological target: Serine/threonine-protein kinase TAO3 (Homo sapiens) (UniProt Q9H2K8); assay: Binding affinity to wild-type human partial length TAOK3 (M1 to T316 residues) expressed in HEK293 cells at 1 uM by Kinomescan method relative to control; type: cell-based
[24] = biological target: Serine/threonine-protein kinase Nek4 (Homo sapiens) (UniProt P51957); assay: Binding affinity to wild-type human full length NEK4 (M1 to F841 residues) expressed in HEK293 cells at 1 uM by Kinomescan method relative to control; type: cell-based
How it was run: (§2)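 Kinome-wide competition binding panel run by an outside provider, with each compound tested at a single concentration. Activity is read against the kinase panel.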

[25] = biological target: 5'-AMP-activated protein kinase catalytic subunit alpha-2 (Homo sapiens) (UniProt P54646); assay: Binding affinity to wild-type human partial length AMPK alpha2 (M1 to E306 residues) expressed in Escherichia coli BL21 at 1 uM by Kinomescan method relative to control; how it was run: as §2

Row | SMILES | Activity [1] | Activity [2] | Activity [3] | Activity [4] | Activity [5] | Activity [6] | Activity [7] | Activity [8] | Activity [9] | Activity [10] | Activity [11] | Activity [12] | Activity [13] | Activity [14] | Activity [15] | Activity [16] | Activity [17] | Activity [18] | Activity [19] | Activity [20] | other results
1 | C=CC(=O)Nc1ccc(C(=O)Nc2ccc(Nc3ncc4c(n3)N(C)c3ccc(C)cc3C(=O)N4C)cc2)cc1 | 87% | 95% | 100% | 100% | 89% | 95% | 88% | 100% | 94% | 91% | 81% | 99% | 86% | 100% | 90% | 86% | 100% | 100% | 100% | 64% | Activity [21]: 100%; Activity [22]: 92%; Activity [23]: 95%; Activity [24]: 86%; Activity [25]: 88%
2 | CCC(=O)Nc1ccc(C(=O)Nc2ccc(Nc3ncc4c(n3)N(C)c3ccc(C)cc3C(=O)N4C)cc2)cc1 | 82% | 47% | 99% | 79% | 78% | 77% | 89% | 100% | 100% | 100% | 100% | 100% | 72% | 70% | 72% | 63% | 75% | 70% | 94% | 83% | Activity [21]: 100%; Activity [22]: 80%; Activity [23]: 92%; Activity [24]: 76%; Activity [25]: 100%
